ChEMBL document CHEMBL1127736, “Isozyme-specific glutathione-S-transferase inhibitors: design and synthesis” (J Med Chem, 1994)
pKi: −log10 of the molar value. Numbered stars: 1 amine (or outer) side, 2 acyl side, 3 side chain; on linkers, the order of the positions; unused ones are H or OH. Square brackets hold non-standard residues; d marks the D form. Peptide text beside a SMILES is read from it. * marks the point of attachment. γGlu = O=C(O)[CH](CCC(=O)[*:2])N[*:1]; Phg = N[CH](C(=O)O)c1ccccc1; Bn = c1ccc(C*)cc1

Tests used:
[1] = target: T1, Glutathione S-transferase Mu 2 (Homo sapiens, UniProt P28161); experiment: Inhibitory activity was measured on recombinant human Glutathione S-transferase Mu 2
T1 sequence (P28161 whole entry): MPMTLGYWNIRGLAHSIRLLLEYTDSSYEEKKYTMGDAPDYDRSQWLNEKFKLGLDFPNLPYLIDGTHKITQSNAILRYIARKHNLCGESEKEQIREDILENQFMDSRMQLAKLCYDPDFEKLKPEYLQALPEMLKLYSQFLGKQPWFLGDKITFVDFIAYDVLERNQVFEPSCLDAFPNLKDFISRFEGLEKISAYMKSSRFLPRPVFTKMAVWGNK
Method in brief: (§1)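 Enzyme inhibition was measured in the reaction of recombinant human GST isozymes (four isozymes tested) with glutathione and 1-chloro-2,4-dinitrobenzene (CDNB) as the electrophilic substrate. Ki values were determined by a previously published method. The error in each measurement is stated as ±30%.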

[2] = target: T2, Glutathione S-transferase Mu 1 (Homo sapiens, UniProt P09488); experiment: Inhibitory activity was measured on recombinant human Glutathione S-transferase Mu 1; method in brief: as §1
T2 sequence (P09488 whole entry): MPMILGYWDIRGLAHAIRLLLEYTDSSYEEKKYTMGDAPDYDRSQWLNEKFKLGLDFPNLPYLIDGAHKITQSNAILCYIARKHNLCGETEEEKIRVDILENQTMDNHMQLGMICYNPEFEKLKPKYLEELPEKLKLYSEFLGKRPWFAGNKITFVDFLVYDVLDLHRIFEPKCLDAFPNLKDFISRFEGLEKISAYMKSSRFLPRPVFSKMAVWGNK

[3] = target: T3, Glutathione S-transferase A1 (Homo sapiens, UniProt P08263); experiment: Inhibitory activity was measured on recombinant human Glutathione-S-transferase A1 enzyme; method in brief: as §1
T3 sequence (P08263 whole entry): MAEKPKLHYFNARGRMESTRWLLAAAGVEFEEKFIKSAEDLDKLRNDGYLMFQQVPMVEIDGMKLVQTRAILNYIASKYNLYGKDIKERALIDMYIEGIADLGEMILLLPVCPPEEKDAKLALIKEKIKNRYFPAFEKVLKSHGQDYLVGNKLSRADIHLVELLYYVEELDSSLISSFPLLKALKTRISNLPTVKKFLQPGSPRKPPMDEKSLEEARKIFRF

[4] = target: Glutathione S-transferase P (Homo sapiens, UniProt P09211); experiment: Inhibitory activity was measured on recombinant human Glutathione S-transferase P; method in brief: as §1
Sequence of Glutathione S-transferase P (P09211 whole entry): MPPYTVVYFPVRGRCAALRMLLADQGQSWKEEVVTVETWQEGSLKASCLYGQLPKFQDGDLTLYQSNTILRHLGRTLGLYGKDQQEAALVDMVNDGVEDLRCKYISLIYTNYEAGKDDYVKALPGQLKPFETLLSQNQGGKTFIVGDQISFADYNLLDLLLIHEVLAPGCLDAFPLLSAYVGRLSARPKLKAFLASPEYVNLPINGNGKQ

[5] = target: T2, Glutathione S-transferase Mu 1; experiment: Inhibitory activity was measured on recombinant human Glutathione-S-transferase M1a enzyme; method in brief: as §1

Row | pKi [1] | pKi [2] | pKi [3] | pKi [4] | pKi [5] | SMILES
1 | 4.70 | 5.68 | 4.37 | 4.40 |  | Cc1ccc(CSCC(NC(=O)CCC(N)C(=O)O)C(=O)NCCC(=O)O)cc1 (configuration not stated)
2 | 4.59 | 4.66 | 3.44 | 3.15 |  | NC(CCC(=O)NC(CSCc1ccccc1)C(=O)NCCC(=O)O)C(=O)O (configuration not stated)
3 | 3.74 | 4.24 | 4.61 | 6.38 |  | NC(CCC(=O)NC(CSCc1ccccc1)C(=O)NC(C(=O)O)c1ccccc1)C(=O)O (configuration not stated) (γGlu-Cys(Bn)-[Phg]-OH; configuration not given here)

More lines, now with the values behind:

Row | SMILES | pKi [1] | pKi [2] | pKi [3] | pKi [4] | pKi [5]
4 | NC(CCC(=O)NC(CSCc1ccc(Cl)cc1)C(=O)NC(C(=O)O)c1ccccc1)C(=O)O (configuration not stated) | 4.32 |  | 4.83 | 6.92 | 4.82
5 | CCCCCCSCC(NC(=O)CCC(N)C(=O)O)C(=O)NCC(=O)O (configuration not stated) | 4.44 | 5.70 | 6.08 |  | 
6 | CCCCCCSCC(NC(=O)CCC(N)C(=O)O)C(=O)NC(C(=O)O)c1ccccc1 (configuration not stated) | 4.01 | 4.39 | 5.24 | 6.07 | 
7 | CCCCCCSCC(NC(=O)CCC(N)C(=O)O)C(=O)NCCC(=O)O (configuration not stated) | 4.38 | 4.96 | 4.37 | 3.26 | 
